High-throughput results from PubChem BioAssay.
EBI2 antag = EBI2 receptor antagonists, beta-arrestin recruitment, primary screen, cell-based, luminescence, 7a,25-OHC stimulation, uHTS; G-protein coupled receptor 183 (Homo sapiens), P32249; 7a,25-OHC stimulated; inhibition, % at 5 µM; 0.81% of 360,000 active; AID 651636, 2012; in the data active means inhibition above about 38%;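 further: enzyme fragment complementation signal reports receptor beta-arrestin coupling in cells; 0% = agonist plus DMSO wells and 100% = wells without agonist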
APJ antagonist = antagonists of human apelin receptor APJ, primary screen, CHO-K1 cells, beta-arrestin complementation, luminescence; P35414; inhibition, % at 20 µM; 0.32% of 330,000 active;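 active means inhibition above about 40% at 20 µM, limit read from the data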;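 further: cells challenged with 10 nM apelin-13 agonist together with compound; plate controls were apelin-13 plus DMSO wells for no effect and DMSO wells lacking apelin-13 for full effect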
APJ ag = agonists of human apelin receptor APJ, primary screen, CHO-K1 cells, PathHunter beta-arrestin, luminescence | 0.11% of 330,000 active | P35414 | 0% DMSO wells, 100% apelin | activation, % at 20 µM;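 active means activation more than six SD over the plate average, tested at 20 µM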;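 further: 0% = DMSO alone and 100% = apelin-13 at 10 nM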
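Assay system: CHO-K1 cells stably expressing ProLink-tagged human APJ and arrestin–beta-gal acceptor. Compound dosing: 20 µM single point, 1% DMSO. Times: 16-18 h seeding, 90 min dark compound exposure, 60 min detection. Detection: beta-gal luminescence. Evaluation: APJ–arrestin association signal. Controls: negative DMSO alone, positive Apelin-13 at 10 nM.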
CXCR6 block = CXCR6 receptor inhibitors, primary screen, cell-based, beta-arrestin, luminescence, CHO-K1 PathHunter, 1536-well. AID 602244, 2012. 0.36% of 360,000 active. inhibition, % at 20 µM; in the data active means inhibition above about 34%, passing the limit was not always enough;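 further: antagonist mode with CXCL16 agonist at 10 nM final; 0% = 10 nM CXCL16 with DMSO and 100% = unstimulated wells without agonist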
CCR6 antag = CCR6 receptor antagonists, primary screen, cell-based, CHO-K1, luminescence, beta-arrestin, uHTS | AID 493098, 2011 | inhibition, % at 20 µM | 0.49% of 340,000 active | C-C chemokine receptor type 6 (Homo sapiens), P51684 | CHO-K1 CCR6 PathHunter beta-arrestin, CCL20-stimulated;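 active means compounds whose inhibition of the agonist-driven luminescence signal at 20 µM reaches about 50%, limit read from the data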;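 further: cells stimulated with CCL20 at 14 nM final; plate controls were DMSO with CCL20 for no effect and DMSO without agonist for full effect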
Target sequence (P51684 whole entry, looked up): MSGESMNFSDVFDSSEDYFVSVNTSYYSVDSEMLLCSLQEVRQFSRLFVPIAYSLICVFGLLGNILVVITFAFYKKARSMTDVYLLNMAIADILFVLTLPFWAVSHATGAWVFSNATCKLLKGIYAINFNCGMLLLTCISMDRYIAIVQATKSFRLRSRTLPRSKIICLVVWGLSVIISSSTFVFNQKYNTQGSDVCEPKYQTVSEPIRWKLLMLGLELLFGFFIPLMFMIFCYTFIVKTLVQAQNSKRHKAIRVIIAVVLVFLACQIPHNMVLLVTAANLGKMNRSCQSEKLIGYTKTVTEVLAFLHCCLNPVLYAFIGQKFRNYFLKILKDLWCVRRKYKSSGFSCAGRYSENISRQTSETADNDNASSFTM
m5-HT2A agonist = mouse Htr2a agonists via beta-arrestin recruitment, primary screen, cell-based, luminescence; 5-hydroxytryptamine receptor 2A (Mus musculus), P35363; CHO-K1 mHTR2A beta-arrestin complementation; percent of 30 µM serotonin response; activation, % at 7.6 µM; 0.66% of 360,000 active; AID 624169, 2012;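 active means activation above a run cutoff, the mean activation of all tested compounds plus 3 SD, cut at about 14% in these data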;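 further: 0% = plate median of compound wells and 100% = 30 µM serotonin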
EBI2 conf = EBI2 antagonist hit retest, beta-arrestin, confirmation, cell-based, single concentration, luminescence, 7a,25-OHC stimulation | shares compounds with EBI2 antag | 7a,25-OHC antagonism | inhibition, % at 5 µM | 29% of 2,400 active | AID 651997, 2013;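 active means inhibition of at least 50%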
EBI2 agonist = EBI2 agonist activity of antagonist hits, confirmation, counter-screen for EBI2 antagonist project, cell-based, single concentration, agonist mode, luminescence; shares compounds with EBI2 antag; EBI2-expressing cells, 60 min; 0% vehicle, 100% 7α,25-dihydroxycholesterol control; activation, % at 5 µM; 2,400 tested, under 10 active;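 active means activation of at least 50%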
bGal counter = E. coli beta-galactosidase enzyme inhibition, confirmation, counter-screen for EBI2 antagonist project, biochemical, luminescence, single concentration; inhibition, % at 5 µM; shares compounds with EBI2 antag; 1% of 2,400 active; purified beta-galactosidase, luminescent Galacton Star, 15 min;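 active means replicate-average signal at least 3 plate SD below neutral wells, shown as high inhibition, flagging enzyme-inhibiting false positives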;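 further: 0% = DMSO wells with enzyme and 100% = wells lacking enzyme; higher means stronger loss of beta-gal luminescence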
Active calls of the source: *; nt = no result given. In the library only some 2.1% were active in any assay of this set; here they are far more common.

SMILES	EBI2 antag	APJ antagonist	APJ ag	CXCR6 block	CCR6 antag	m5-HT2A agonist	EBI2 conf	EBI2 agonist	bGal counter
COc1ccc(Cl)cc1S(=O)(=O)Nc1noc2ccccc12	-4	-19	-1	-2	18	9	nt	nt	nt
COc1cc(F)cc(C2=CC(=O)C[C@H](c3ccc(F)cc3)C2)c1	52*	14	-4	-1	19	-6	40	-2	-8
C=CCNC(=O)/C(C#N)=C/c1ccc(OS(=O)(=O)c2ccc(C)cc2)c(OC)c1	52*	nt	nt	4	-3	6	76*	2	4
CN1CCN(CC(O)COc2ccc(C34CC5CC(CC(C5)C3)C4)cc2)CC1 (stereo unspecified)	-7	nt	nt	-16	28	-11	nt	nt	nt
Cc1ccc(C)c(N2N=C(C(=O)Nc3nccs3)CCC2=O)c1	1	-11	-4	-5	-7	4	nt	nt	nt
CC(=O)NC1CCCC(NC(C)=O)C1 (stereo unspecified)	-5	nt	nt	-6	1	5	nt	nt	nt
COc1ccc(CN(Cc2ccc(OC)cc2)S(=O)(=O)c2ccc(-n3cnnn3)c(C)c2)cc1	45*	1	0	6	13	3	6	-2	-13
COc1ccc(-c2ccc3c(c2)c(Sc2ccccc2)c(-c2cc(OC)cc(OC)c2)n3C)cc1	2	nt	nt	5	nt	6	nt	nt	nt
COc1ccc(OCCN2CCC(C(=O)NC(c3ccc(F)cc3)c3ccc4ccccc4n3)CC2)cc1 (stereo unspecified)	53*	nt	nt	10	nt	-4	36	0	4
Cc1nn(Cc2nnc(SCC(=O)Nc3ccc(Cl)cc3)n2C)c(C)c1[N+](=O)[O-]	-2	26	-3	7	13	-3	nt	nt	nt
COc1ccc2nc(C)cc(N/N=C/c3ccccc3)c2c1	1	-10	21	4	26	-12	nt	nt	nt
CS(=O)(=O)N1CCN(C(=O)COc2ccc3ccccc3c2)CC1	79*	-9	-1	1	7	0	46	1	5
Nc1ccccc1NC1=CC(=O)CC(c2ccccc2)C1 (stereo unspecified)	nt	9	-2	nt	nt	nt	nt	nt	nt
O=C(c1ccc(Cl)c(Cl)c1)N1CCN(Cc2ccc3c(c2)OCO3)CC1	57*	4	-2	-1	12	-3	48	0	-20
O=C(NCc1ccccc1)c1cccc(NC(=O)C2CC2)c1	-8	nt	nt	-2	3	-7	nt	nt	nt
COc1cccc(C(=O)Nc2ccc(NC(=O)Cc3ccccc3)cc2)c1	66*	10	1	-3	11	-2	40	0	8
COc1ccc(-n2c(Cc3cccn3C)nnc2SCC(=O)NCc2ccccc2Cl)cc1	56*	11	-5	5	19	0	19	1	5
Cc1ccc(NC(=O)c2sc3nc(CCl)[nH]c(=O)c3c2C)c(C)c1	1	nt	nt	3	0	-6	nt	nt	nt
CNC(=O)CSc1nnc(C(C)C)n1C	-1	-7	-4	17	20	1	nt	nt	nt
COc1cccc(/C=C/C(=O)N2CCN(c3ccccn3)CC2)c1	75*	0	-7	1	8	-4	48	-1	-13
Cc1c(C(=O)Oc2cccc3ccccc23)cnn1-c1ccccc1	31*	-6	-2	-1	4	1	4	0	2
O=C1CN(C(=O)COC(=O)c2ccc(C(F)(F)F)cc2)c2ccccc2N1	3	2	0	-5	4	-5	nt	nt	nt
CCCc1nc(SCC(=O)NNC(=O)c2ccc(OC)cc2)c2ccccc2n1	77*	-5	0	-2	8	-6	45	0	-14
CC(=O)Nc1cccc(-c2cccc3nccn23)c1	-1	nt	nt	-3	nt	-6	nt	nt	nt
C=CCn1c(=O)c2ccc(C(=O)NCc3ccccc3)cc2n(Cc2cccc(Cl)c2)c1=O	55*	-3	-4	12	26	3	45	2	2
SMILES	EBI2 antag	APJ antagonist	APJ ag	CXCR6 block	CCR6 antag	m5-HT2A agonist	EBI2 conf	EBI2 agonist	bGal counter
Cc1cc(NC(=O)c2ccc3c(c2)C(=O)N(Cc2ccccc2)C3=O)no1	47*	4	-1	-3	3	1	20	0	5
COC(=O)Oc1ccc(/C=N/NC(=O)CSCc2ccccc2Br)cc1OC	-16	6	1	-2	19	-6	nt	nt	nt
CCCCn1nnnc1C(c1cc2ccccc2o1)N1CCN(c2ncccc2C#N)CC1 (stereo unspecified)	48*	nt	nt	2	nt	2	37	0	-16
Cc1cccc(C(=O)NC(=S)Nc2ccc(S(=O)(=O)N3CCCCC3)cc2)c1	62*	9	-3	18	41	-5	45	-1	-14
COc1ccc(NC(=O)c2ccc(OC(F)F)cc2)cc1Cl	46*	6	-2	-4	15	0	54*	-1	-11
CN(CCc1ccccc1)C(=O)c1cc(COc2ccc(F)cc2Cl)on1	-3	8	0	6	8	-7	nt	nt	nt
COc1cccc2sc(N3CCN(C(=O)c4ccc([N+](=O)[O-])o4)CC3)nc12	4	-143	30	-27	-13	-5	nt	nt	nt
C=C1C(=O)CC2=C1[C@](Cc1ccc(F)cc1)(C(=O)OC)N(C(=O)c1ccccc1)C2	3	nt	nt	5	nt	3	nt	nt	nt
